Bounds are passed on as bounds.

Assay [1] is filed under the species Homo sapiens. The experiment in a line: Selectivity ratio of Ki for human kappa opioid receptor to Ki for human mu opioid receptor.
A further assay has as its target Mu-type opioid receptor (Homo sapiens, UniProt P35372). As to the kind of experiment: Displacement of [3H]DAMGO from human mu opioid receptor expressed in CHO cells. The assay is classed as cell-based. For orientation: In a radioligand displacement assay an active substance lowers the binding of a labelled ligand.
Assay [2] addresses Kappa-type opioid receptor (Homo sapiens, UniProt P41145). As to the kind of experiment: Displacement of [3H]U69593 from human kappa opioid receptor expressed in CHO cells. The assay is classed as cell-based.
The species entered for assay [3] is Homo sapiens. The experiment in a line: Selectivity ratio of Ki for human delta opioid receptor to Ki for human mu opioid receptor.
For assay [4], the target named is Delta-type opioid receptor (Homo sapiens, UniProt P41143). As to the kind of experiment: Displacement of [3H]naltrindole from human delta opioid receptor expressed in CHO cells. The assay is classed as cell-based. The procedure, abridged:
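CHO cells stably expressing a single human opioid receptor were grown in DMEM with 10% FBS and penicillin/streptomycin at 37 °C in 5% CO2. Their membranes were incubated with radioligand and 12 concentrations of test compound at 25 °C in 50 mM Tris-HCl, pH 7.5.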

Sequence of Delta-type opioid receptor (P41143 whole entry): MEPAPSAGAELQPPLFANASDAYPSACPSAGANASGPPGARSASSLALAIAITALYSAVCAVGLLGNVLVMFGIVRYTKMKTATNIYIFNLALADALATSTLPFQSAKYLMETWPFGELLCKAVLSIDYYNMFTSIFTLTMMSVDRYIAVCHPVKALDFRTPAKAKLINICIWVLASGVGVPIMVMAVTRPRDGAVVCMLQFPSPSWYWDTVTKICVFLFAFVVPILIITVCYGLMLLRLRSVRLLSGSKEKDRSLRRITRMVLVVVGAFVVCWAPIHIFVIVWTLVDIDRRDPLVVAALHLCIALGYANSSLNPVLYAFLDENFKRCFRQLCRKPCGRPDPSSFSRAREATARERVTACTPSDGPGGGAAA
Sequence of Mu-type opioid receptor (P35372 whole entry): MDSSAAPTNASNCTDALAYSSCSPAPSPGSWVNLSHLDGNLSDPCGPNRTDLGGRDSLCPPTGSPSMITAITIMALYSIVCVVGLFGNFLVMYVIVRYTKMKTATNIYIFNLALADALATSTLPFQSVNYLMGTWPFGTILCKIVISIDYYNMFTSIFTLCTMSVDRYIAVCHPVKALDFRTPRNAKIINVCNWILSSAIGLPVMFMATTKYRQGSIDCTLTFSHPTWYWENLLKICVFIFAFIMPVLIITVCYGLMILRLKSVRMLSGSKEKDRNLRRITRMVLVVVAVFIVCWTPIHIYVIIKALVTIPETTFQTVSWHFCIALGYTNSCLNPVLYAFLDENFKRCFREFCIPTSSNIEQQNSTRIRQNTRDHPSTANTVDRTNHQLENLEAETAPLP
Sequence of Kappa-type opioid receptor (P41145 whole entry): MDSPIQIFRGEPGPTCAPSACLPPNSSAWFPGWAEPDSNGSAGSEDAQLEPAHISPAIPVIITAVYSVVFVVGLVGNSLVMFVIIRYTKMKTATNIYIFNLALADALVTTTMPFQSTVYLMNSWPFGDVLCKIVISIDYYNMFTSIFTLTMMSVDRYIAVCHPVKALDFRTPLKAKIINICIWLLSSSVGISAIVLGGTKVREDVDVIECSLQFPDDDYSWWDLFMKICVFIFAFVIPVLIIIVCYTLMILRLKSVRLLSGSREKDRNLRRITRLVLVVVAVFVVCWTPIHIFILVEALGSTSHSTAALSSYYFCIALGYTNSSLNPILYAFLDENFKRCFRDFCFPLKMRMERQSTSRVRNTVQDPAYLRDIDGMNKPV

A word on the Ki: it is a dissociation constant, usually derived from enzyme kinetics or from competition with a known ligand. As to `Ic1ccc(CNc2ccc3c(c2)[C@@]24CCCC[C@H]2[C@@H](C3)N(CC2CCC2)CC4)cc1`, the Ratio Ki was 1.1 in the assay filed under Homo sapiens [1] and 35 in the assay listed under Homo sapiens [3]. Besides, the Ki on Mu-type opioid receptor came out at 5.4 nM; in assay [2] it was 5.8 nM; in assay [4], 190 nM.
Take `NCc1cc2c(cc1O)[C@@]13CCCC[C@H]1[C@@H](C2)N(CC1CCC1)CC3`: the Ratio Ki in the assay filed under Homo sapiens [1] is 0.5. For the same compound, the values for the inhibition constant (Ki) (on Mu-type opioid receptor; in assay [2]; in assay [4]) were 290 nM, 140 nM and above 10000 nM, respectively.
On to `CN1CC[C@]23CCCC[C@H]2[C@H]1Cc1ccc(OC(=O)Nc2ccc(I)cc2)cc13`, for which the Ratio Ki worked out at 15 in the assay filed under Homo sapiens [1] and 4 in the assay filed under Homo sapiens [3]. Further, the figures for the inhibitory constant (Ki) (at Mu-type opioid receptor; in assay [2]; in assay [4]) were 0.34 nM, 5.2 nM and 160 nM, respectively.
The corresponding values for `CCN(CCCCCCN(CC)Cc1cc2c(cc1O)[C@@]13CCCC[C@H]1[C@@H](C2)N(CC1CCC1)CC3)Cc1cc2c(cc1O)[C@@]13CCCC[C@H]1[C@@H](C2)N(CC1CCC1)CC3` are 1, 13, 64 nM, 54 nM and 710 nM.
On to `c1ccc(Nc2ccc3c(c2)[C@@]24CCCC[C@H]2[C@@H](C3)N(CC2CCC2)CC4)cc1`, for which the Ratio Ki in the assay filed under Homo sapiens [1] was 1; in the assay listed under Homo sapiens [3], 2. The inhibitory constant (Ki) was determined as 1.7 nM on Mu-type opioid receptor, 1.5 nM in assay [2] and 39 nM in assay [4].
The corresponding values for `c1ccc(CNc2ccc3c(c2)[C@@]24CCCC[C@H]2[C@@H](C3)N(CC2CCC2)CC4)cc1` are 1.6, 76, 1.7 nM, 2.8 nM and 130 nM.
In the same order, the values of `c1ccc(CNc2ccc3c(c2)[C@@]24CCCC[C@H]2[C@@H](C3)N(CC2CC2)CC4)cc1` are 1.4, 112, 0.26 nM, 0.34 nM and 29 nM.
The corresponding values for `O=C(Nc1ccc(I)cc1)Nc1ccc2c(c1)[C@@]13CCCC[C@H]1[C@@H](C2)N(CC1CC1)CC3` are 0.5, 4, 23 nM, 12 nM and 94 nM.
For the compound `Oc1cc2c(cc1C(O)CCCCC(O)c1cc3c(cc1O)[C@@]14CCCC[C@H]1[C@@H](C3)N(CC1CCC1)CC4)C[C@@H]1[C@@H]3CCCC[C@]23CCN1CC1CCC1` (mixture of isomers), the Ratio Ki was found to be 1 in the assay listed under Homo sapiens [1] and 24 in the assay listed under Homo sapiens [3]. Further, the inhibition constant Ki on Mu-type opioid receptor came out at 74 nM; in assay [2], 67 nM; in assay [4], 1600 nM.
The corresponding values for `Ic1ccc(CN(Cc2ccc(I)cc2)c2ccc3c(c2)[C@@]24CCCC[C@H]2[C@@H](C3)N(CC2CCC2)CC4)cc1` are 1, 60, 16 nM, 16 nM and 960 nM.
In the same order, the values of `CCCCC(O)c1cc2c(cc1O)[C@@]13CCCC[C@H]1[C@@H](C2)N(CC1CCC1)CC3` (mixture of isomers) are 1, 6, 17 nM, 13 nM and 72 nM.
Consider `CN1CC[C@]23CCCC[C@H]2[C@H]1Cc1ccc(NC(=O)Nc2ccccc2)cc13`, for which the Ratio Ki in the assay filed under Homo sapiens [1] was 31; in the assay listed under Homo sapiens [3], 29. For the same compound, the values for the Ki (at Mu-type opioid receptor; in assay [2]; in assay [4]) were 11 nM, 340 nM and 320 nM, respectively.
For the compound `Ic1ccc(CNc2ccc3c(c2)[C@@]24CCCC[C@H]2[C@@H](C3)N(CC2CC2)CC4)cc1`, the Ki is 0.71 nM at Mu-type opioid receptor, 0.79 nM in assay [2] and 34 nM in assay [4].
For `CN1CC[C@]23CCCC[C@H]2[C@H]1Cc1ccc(NC(=O)Nc2ccc(I)cc2)cc13`, the Ratio Ki in the assay listed under Homo sapiens [1] came to 16; in the assay listed under Homo sapiens [3], 18. Besides, the inhibition constant (Ki) at Mu-type opioid receptor amounted to 17 nM; in assay [2] it was 280 nM; in assay [4], 300 nM.
As to `O/N=C\c1cc2c(cc1O)[C@@]13CCCC[C@H]1[C@@H](C2)N(CC1CCC1)CC3`, the Ratio Ki in the assay listed under Homo sapiens [1] came to 0.16; in the assay listed under Homo sapiens [3] it was 47.
Regarding `Oc1cc2c(cc1C(O)CCCCCCCCCCC(O)c1cc3c(cc1O)[C@@]14CCCC[C@H]1[C@@H](C3)N(CC1CCC1)CC4)C[C@@H]1[C@@H]3CCCC[C@]23CCN1CC1CCC1` (mixture of isomers), the Ratio Ki stood at 1 in the assay filed under Homo sapiens [1] and 24 in the assay listed under Homo sapiens [3]. Further, the Ki on Mu-type opioid receptor worked out at 35 nM; in assay [2], 31 nM; in assay [4], 730 nM.
In the same order, the values of `O=C(Nc1ccc(I)cc1)Nc1ccc2c(c1)[C@@]13CCCC[C@H]1[C@@H](C2)N(CC1CCC1)CC3` are 0.5, 4, 24 nM, 28 nM and 250 nM.
In the same order, the values of `COc1ccc(Nc2ccc3c(c2)[C@@]24CCCC[C@H]2[C@@H](C3)N(CC2CCC2)CC4)cc1` are 1, 3, 0.61 nM, 0.59 nM and 19 nM.
Take `OCc1cc2c(cc1O)[C@@]13CCCC[C@H]1[C@@H](C2)N(CC1CCC1)CC3`: the Ratio Ki in the assay listed under Homo sapiens [1] was determined as 0.25. For the same compound, the Ki at Mu-type opioid receptor is 360 nM; in assay [2], 86 nM; in assay [4], above 10000 nM.
In the case of `O=C(Nc1ccccc1)Nc1ccc2c(c1)[C@@]13CCCC[C@H]1[C@@H](C2)N(CC1CC1)CC3`, the figures for the Ratio Ki in the assay filed under Homo sapiens [1] and in the assay listed under Homo sapiens [3] were 0.5 and 4, respectively. For the same compound, the Ki was determined as 3.9 nM on Mu-type opioid receptor, 1.6 nM in assay [2] and 16 nM in assay [4].
The corresponding values for `COc1ccc(Nc2ccc3c(c2)[C@@]24CCCC[C@H]2[C@@H](C3)N(CC2CC2)CC4)cc1` are 1, 65, 0.026 nM, 0.03 nM and 1.7 nM.
In the same order, the values of `c1ccc(Nc2ccc3c(c2)[C@@]24CCCC[C@H]2[C@@H](C3)N(CC2CC2)CC4)cc1` are 0.5, 68, 0.08 nM, 0.047 nM and 5.4 nM.
As for `CCC(O)c1cc2c(cc1O)[C@@]13CCCC[C@H]1[C@@H](C2)N(CC1CCC1)CC3` (mixture of isomers), the Ratio Ki in the assay filed under Homo sapiens [1] is 0.3. In addition, the inhibition constant Ki at Mu-type opioid receptor is 180 nM; in assay [2], 72 nM; in assay [4], above 10000 nM.
In the case of `O=C(Nc1ccc(I)cc1)Oc1ccc2c(c1)[C@@]13CCCC[C@H]1[C@@H](C2)N(CC1CCC1)CC3`, the Ratio Ki amounted to 1 in the assay filed under Homo sapiens [1] and 68 in the assay listed under Homo sapiens [3]. For the same compound, the inhibition constant Ki at Mu-type opioid receptor was 1.1 nM; in assay [2] it was 0.99 nM; in assay [4], 67 nM.
The corresponding values for `Oc1cc2c(cc1CNCCCCCCCCNCc1cc3c(cc1O)[C@@]14CCCC[C@H]1[C@@H](C3)N(CC1CCC1)CC4)C[C@@H]1[C@@H]3CCCC[C@]23CCN1CC1CCC1` are 2, 42, 24 nM, 40 nM and 1000 nM.
In the case of `CCCNCc1cc2c(cc1O)[C@@]13CCCC[C@H]1[C@@H](C2)N(CC1CCC1)CC3`, the Ratio Ki in the assay listed under Homo sapiens [1] worked out at 1. Moreover, the results for the Ki (at Mu-type opioid receptor; in assay [2]; in assay [4]) were 330 nM, 350 nM and above 10000 nM, respectively.
For `COc1ccc(CN(Cc2ccc(OC)cc2)c2ccc3c(c2)[C@@]24CCCC[C@H]2[C@@H](C3)N(CC2CC2)CC4)cc1`, the figures for the Ratio Ki in the assay listed under Homo sapiens [1] and in the assay filed under Homo sapiens [3] were 2 and 48, respectively. Besides, the Ki was 2.5 nM on Mu-type opioid receptor, 3.9 nM in assay [2] and 120 nM in assay [4].
The corresponding values for `COc1ccc(CNc2ccc3c(c2)[C@@]24CCCC[C@H]2[C@@H](C3)N(CC2CC2)CC4)cc1` are 2, 65, 0.31 nM, 0.51 nM and 20 nM.
In the same order, the values of `Oc1cc2c(cc1CNCCCCNCc1cc3c(cc1O)[C@@]14CCCC[C@H]1[C@@H](C3)N(CC1CCC1)CC4)C[C@@H]1[C@@H]3CCCC[C@]23CCN1CC1CCC1` are 0.7, 28, 6.8 nM, 4.9 nM and 190 nM.
In the same order, the values of `OCCCCCCCCCCC(O)c1cc2c(cc1O)[C@@]13CCCC[C@H]1[C@@H](C2)N(CC1CCC1)CC3` (mixture of isomers) are 1, 23, 36 nM, 26 nM and 610 nM.
Take `CN1CC[C@]23CCCC[C@H]2[C@H]1Cc1cc(CNCc2ccccc2)c(O)cc13`: the Ratio Ki in the assay listed under Homo sapiens [1] turned out to be 2. Moreover, the inhibitory constant (Ki) on Mu-type opioid receptor is 190 nM; in assay [2] it was 380 nM; in assay [4], above 10000 nM.
With `O=C(CCCCC(=O)NCc1cc2c(cc1O)[C@@]13CCCC[C@H]1[C@@H](C2)N(CC1CCC1)CC3)NCc1cc2c(cc1O)[C@@]13CCCC[C@H]1[C@@H](C2)N(CC1CCC1)CC3`, the Ratio Ki in the assay filed under Homo sapiens [1] is 1; in the assay filed under Homo sapiens [3] it was 21. Further, the inhibition constant (Ki) amounted to 36 nM at Mu-type opioid receptor and 30 nM in assay [2].
As for `CN1CC[C@]23CCCC[C@H]2[C@H]1Cc1cc2c(cc13)OCN(Cc1ccccc1)C2`, in the assay listed under Homo sapiens [1], the Ratio Ki is 3. In addition, the inhibition constant (Ki) at Mu-type opioid receptor is 110 nM; in assay [2], 310 nM; in assay [4], above 10000 nM.
